# Measurements published in ChEMBL document CHEMBL1275434, “In vitro evaluation of CBR-2092, a novel rifamycin-quinolone hybrid antibiotic: studies of the mode of action in Staphylococcus aureus” (Antimicrob Agents Chemother, 2008).
# Activity calls are given as the source filed them. No cut-off for these calls is given here.
# How the values were obtained:
# Staphylococcus aureus [1] = assay: Antimicrobial activity against Staphylococcus aureus CB815 harboring rpoB H481Y, gyrA […] and parC S80F mutant genes by agar dilution method; type: functional
# Summary of the method: (§1)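 CLSI agar dilution MIC with cation-adjusted Mueller-Hinton (MHII) agar as the base medium.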
# Staphylococcus aureus [2] = assay: Antimicrobial activity against rifampin-sensitive Staphylococcus aureus CB190 harboring rpoB A477V mutant gene by broth microdilution method; type: functional
# Summary of the method: (§2)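 CLSI broth microdilution MIC in cation-adjusted Mueller-Hinton (MHII) broth supplemented with 0.002% (vol/vol) polysorbate 80, included to limit compound loss to plastic surfaces.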
# Staphylococcus aureus [3] = assay: Antimicrobial activity against wild-type Staphylococcus aureus CB190; type: functional
# Staphylococcus aureus [4] = assay: Antimicrobial activity against Staphylococcus aureus CB1420 harboring rpoB H481Y and gyrA G584V mutant genes selected after 0.1 ug/ml drug exposure by broth microdilution method
# Staphylococcus aureus [5] = assay: Antimicrobial activity against rifampin-sensitive Staphylococcus aureus CB190 harboring rpoB H481Y mutant gene by broth microdilution method; type: functional; summary of the method: as §2
# Staphylococcus aureus [6] = assay: Antimicrobial activity against Staphylococcus aureus CB1953 harboring rpoB H481Y, gyrA S84L, gyrA V598I, parC S80F, parC R570H mutant genes selected after CBR-2092 exposure for 7 days by agar dilution method; type: functional; conditions: CB1953, 168 h
# Summary of the method: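 CLSI agar dilution MIC on MHII base medium against strains from multistep passage (up to 20–21 days) of parents with preexisting rifamycin and/or quinolone resistance.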
# Staphylococcus aureus [7] = assay: Antimicrobial activity against Staphylococcus aureus CB1954 harboring rpoB H481Y, gyrA S84L, K809 deficient gyrA, parC S80F, parC A523D mutant genes selected after CBR-2092 exposure for 7 days by broth microdilution method; type: functional; conditions: CB1954, 168 h; summary of the method: as §2
# Staphylococcus aureus [8] = assay: Antimicrobial activity against Staphylococcus aureus CB1871 harboring rpoB H481Y mutant gene by broth microdilution method
# Staphylococcus aureus [9] = assay: Antimicrobial activity against Staphylococcus aureus CB1881 harboring rpoB R484H mutant gene and L520 deficient gyrA gene; type: functional
# Staphylococcus aureus [10] = assay: Antimicrobial activity against Staphylococcus aureus CB1954 harboring rpoB H481Y, gyrA S84L, K809 deficient gyrA, parC S80F, parC A523D mutant genes selected after CBR-2092 exposure for 7 days by agar dilution method; type: functional; conditions: CB1954, 168 h; summary of the method: as §1
# Staphylococcus aureus [11] = assay: Inhibition of cell wall synthesis in quinolone-resistant Staphylococcus aureus CB814 harboring gyrA S84L and parC S80F mutant genes assessed as decrease in [2,3-3H]D-alanine incorporation at 0.5 ug/ml; type: functional, organism-based
# Summary of the method: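 Macromolecular synthesis time course in S. aureus, measuring incorporation of [methyl-3H]thymidine (DNA), [5,6-3H]uridine (RNA) or [2,3-3H]D-alanine (cell wall). At each time point, incorporation is expressed as percent of the DMSO-treated control culture. Incorporation at time zero is set to 100%.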
# Staphylococcus aureus [12] = assay: Antimicrobial activity against Staphylococcus aureus CB1947 harboring rpoB H481Y, gyrA S84L, E697 deficient gyrA, parC G167V mutant genes selected after CBR-2092 exposure for 20 days by agar dilution method; conditions: CB1947, 480 h
# Staphylococcus aureus [13] = assay: Inhibition of protein synthesis in quinolone-resistant Staphylococcus aureus CB814 harboring gyrA S84L and parC S80F mutant genes assessed as decrease in L-[3,4,5-3H]leucine incorporation at 0.5 ug/ml; type: functional, organism-based
# Summary of the method: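 Time-course radiolabel incorporation in S. aureus cultures with test agent. Precursors: [methyl-3H]thymidine (DNA), [5,6-3H]uridine (RNA), L-[3,4,5-3H]leucine (protein), [2,3-3H]D-alanine (cell wall). At each time point, incorporation with agent is expressed relative to the DMSO-treated control culture as percent incorporation. Time-zero incorporation is set to 100%.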
# Staphylococcus aureus [14] = assay: Antimicrobial activity against Staphylococcus aureus CB1884 harboring rpoB R484H mutant gene, L520 deficient gyrA gene, gyrA S84L mutant gene, R236 duplicated par C gene and parCH103Y mutant gene by broth microdilution; type: functional
# Summary of the method: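 CLSI broth microdilution MIC in MHII broth with 0.002% (vol/vol) polysorbate 80. Isolates came from daily stepwise broth passage at sub-MIC drug (MHII without polysorbate 80, 10^6 CFU/ml inoculum, 20–24 h shaking at 37°C), were purified drug-free, and were sequenced at target loci.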
# Staphylococcus aureus [15] = assay: Antimicrobial activity against Staphylococcus aureus CB811 harboring quinolone-resistant gyrA S84L mutant gene by broth microdilution method; type: functional; summary of the method: as §2
# Staphylococcus aureus [16] = assay: Antimicrobial activity against Staphylococcus aureus CB1881 harboring rpoB R484H mutant gene and L520 deficient gyrA gene by agar dilution method; type: functional
# Summary of the method: (§3)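 CLSI agar dilution MIC on MHII base medium against stepwise-passage isolates; passage was in MHII broth without polysorbate 80, daily at 37°C.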
# Staphylococcus aureus [17] = assay: Antimicrobial activity against Staphylococcus aureus CB1334 harboring rpoB H481Y, parC S80F,Q27H and gyrA S84L mutant genes selected after 0.8 ug/ml drug exposure by broth microdilution method; type: functional
# Staphylococcus aureus [18] = assay: Antimicrobial activity against Staphylococcus aureus CB808 harboring quinolone-resistant parC S80F mutant gene by broth microdilution method; type: functional; summary of the method: as §2
# Staphylococcus aureus [19] = assay: Antimicrobial activity against Staphylococcus aureus CB1947 harboring rpoB H481Y, gyrA S84L, E697 deficient gyrA, parC G167V mutant genes selected after CBR-2092 exposure for 20 days by broth microdilution method; conditions: CB1947, 480 h
# Staphylococcus aureus [20] = assay: Antimicrobial activity against Staphylococcus aureus CB814 harboring […] and parC S80F mutant genes by agar dilution method; type: functional; summary of the method: as §1
# Staphylococcus aureus [21] = assay: Antimicrobial activity against Staphylococcus aureus CB1354 harboring rpoB H481Y, parC S80F, parE R455H and gyrA S84L mutant genes selected after 0.53 ug/ml drug exposure by broth microdilution method; type: functional
# Staphylococcus aureus [22] = assay: Antimicrobial activity against Staphylococcus aureus CB1883 harboring rpoB R484H mutant gene, L520 deficient gyrA gene, gyrA S84L mutant gene and R236 duplicated par C gene by agar dilution method; type: functional; summary of the method: as §3
# Staphylococcus aureus [23] = assay: Antimicrobial activity against Staphylococcus aureus CB1418 harboring rpoB H481Y and gyrA D705N mutant genes selected after 0.1 ug/ml drug exposure by broth microdilution method
# Staphylococcus aureus [24] = assay: Antimicrobial activity against Staphylococcus aureus CB1887 harboring rpoB R484H, L520 deficient gyrA, […], R236 duplicated parC and parC H103Y mutant genes selected after ABT-719 exposure for 20 days by agar dilution method; type: functional; conditions: CB1887, 480 h
# Staphylococcus aureus [25] = assay: Antimicrobial activity against Staphylococcus aureus CB190 by broth microdilution method; type: functional
# Staphylococcus aureus [26] = assay: Antimicrobial activity against Staphylococcus aureus CB809 harboring rpoB H481Y and parC S80F mutant genes by broth microdilution method
# Staphylococcus aureus [27] = assay: Antimicrobial activity against Staphylococcus aureus CB1880 harboring rpoB R484H mutant gene by agar dilution method; type: functional; summary of the method: as §3
# Staphylococcus aureus [28] = assay: Antimicrobial activity against Staphylococcus aureus CB1953 harboring rpoB H481Y, gyrA S84L, gyrA V598I, parC S80F, parC R570H mutant genes selected after CBR-2092 exposure for 7 days by broth microdilution method; type: functional; conditions: CB1953, 168 h; summary of the method: as §2
structure (smiles),measurement,setting,value
CO[C@H]1/C=C/O[C@@]2(C)Oc3c(C)c(O)c4c(O)c(c(/C=N/N5CCC(N(C)C6([C@@H]7CCN(c8c(F)cn9c(=O)c(C(=O)O)cc(C%10CC%10)c9c8C)C7)CC6)CC5)c(O)c4c3C2=O)NC(=O)/C(C)=C\C=C\[C@H](C)[C@H](O)[C@@H](C)[C@@H](O)[C@@H](C)[C@H](OC(C)=O)[C@@H]1C,MIC,Staphylococcus aureus [1],0.25 mg/L
same,MIC,Staphylococcus aureus [2],0.12 mg/L
same,Time,Staphylococcus aureus [3],38 min
same,MIC,Staphylococcus aureus [4],0.5 mg/L
same,MIC,Staphylococcus aureus [5],0.12 mg/L
same,MIC,Staphylococcus aureus [6],2 mg/L
same,MIC,Staphylococcus aureus [7],16 mg/L
same,MIC,Staphylococcus aureus [8],0.12 mg/L
same,Time,Staphylococcus aureus [9],41 min
same,MIC,Staphylococcus aureus [10],2 mg/L
same,Activity,Staphylococcus aureus [11],Active
same,MIC,Staphylococcus aureus [12],1 mg/L
same,Activity,Staphylococcus aureus [13],Active
same,MIC,Staphylococcus aureus [14],64 mg/L
same,MIC,Staphylococcus aureus [15],0.015 mg/L
same,MIC,Staphylococcus aureus [16],0.25 mg/L
same,MIC,Staphylococcus aureus [17],8 mg/L
same,MIC,Staphylococcus aureus [18],0.015 mg/L
same,MIC,Staphylococcus aureus [19],4 mg/L
same,MIC,Staphylococcus aureus [20],0.06 mg/L
same,MIC,Staphylococcus aureus [21],16 mg/L
same,MIC,Staphylococcus aureus [22],1 mg/L
same,MIC,Staphylococcus aureus [23],0.5 mg/L
same,MIC,Staphylococcus aureus [24],> 8 mg/L
same,MIC,Staphylococcus aureus [25],0.015 mg/L
same,MIC,Staphylococcus aureus [26],0.25 mg/L
same,MIC,Staphylococcus aureus [27],0.032 mg/L
same,MIC,Staphylococcus aureus [28],16 mg/L
